Measured values reported in ChEMBL document CHEMBL1147173, “Design, synthesis, inhibitory activity, and SAR studies of pyrrolidine derivatives as neuraminidase inhibitors” (Bioorg Med Chem, 2007).
Where a SMILES comes first, the peptide text is derived from it. [ ]: non-standard residue; d: D form. The star is where a group is joined. Hyp = O=C(O)[C@@H]1C[C@@H](O)CN1; Boc = CC(C)(C)OC(=O)*; NHOH = ON*

Target: Neuraminidase (Influenza A virus, UniProt B4URF0)
Assay: Inhibition of Influenza A virus type A H3N2 neuraminidase
How it was run: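 NA was taken from influenza A virus strains Yuefang 72-243 A and Jifang 90-15 A and prepared by the Laver method. The enzyme in 33 mmol/L MES (pH 3.5) was mixed with 4 mmol/L CaCl₂ and 20 µmol/L MUNANA (added solutions) and incubated for 10 min at 37 °C. The reaction was stopped with 14 mmol/L NaOH in 83% ethanol. Fluorescence was read at 360/450 nm with substrate blanks subtracted. IC50 came from percent inhibition versus concentration, with each point run in duplicate.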

Sequence of Neuraminidase (B4URF0 whole entry): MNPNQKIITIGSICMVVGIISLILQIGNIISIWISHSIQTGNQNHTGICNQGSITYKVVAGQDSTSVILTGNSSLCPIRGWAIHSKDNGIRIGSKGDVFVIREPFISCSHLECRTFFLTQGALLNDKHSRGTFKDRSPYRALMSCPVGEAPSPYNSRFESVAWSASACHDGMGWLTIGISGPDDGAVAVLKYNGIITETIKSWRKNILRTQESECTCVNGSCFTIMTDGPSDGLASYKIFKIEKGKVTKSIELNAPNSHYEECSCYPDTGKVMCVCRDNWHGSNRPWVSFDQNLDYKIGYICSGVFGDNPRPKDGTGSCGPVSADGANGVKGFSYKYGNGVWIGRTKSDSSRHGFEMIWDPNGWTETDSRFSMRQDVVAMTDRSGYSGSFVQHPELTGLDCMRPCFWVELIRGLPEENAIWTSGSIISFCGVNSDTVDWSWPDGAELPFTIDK

SMILES	IC50 (read-out: IC50) [µM]	IC50 (read-out: Log IC50 (converted)) [µM]
C[C@H](NC(=O)OC(C)(C)C)C(=O)N1C[C@@H](N)C[C@H]1C(=O)O	15.8	53.7
C[C@H](NC(=O)OC(C)(C)C)C(=O)N1C[C@@H](N)C[C@H]1C(=O)NO	12.6	40.7
CC[C@H](C)[C@H](NC(=O)OC(C)(C)C)C(=O)N1C[C@@H](N)C[C@H]1C(=O)O	2.71	7.94
CSCC[C@H](NC(=O)OC(C)(C)C)C(=O)N1C[C@@H](N)C[C@H]1C(=O)O	1.56	4.37
CC(C)C[C@H](NC(=O)OC(C)(C)C)C(=O)N1C[C@@H](N)C[C@H]1C(=O)NO	6.13	17.4
O=C(NO)[C@@H]1C[C@@H](O)CN1C(=O)Cc1ccccc1Nc1c(Cl)cccc1Cl	8.54	20
CC(C)[C@H](NC(=O)OC(C)(C)C)C(=O)N1C[C@@H](N)C[C@H]1C(=O)O	4.29	13.2
COC(=O)[C@@H]1C[C@@H](N)CN1C(=O)[C@@H](N)CC(C)C	48	191
CC(C)(C)OC(=O)N[C@@H](Cc1ccccc1)C(=O)N1C[C@@H](N)C[C@H]1C(=O)O	2.4	6.46
CC[C@H](C)[C@H](NC(=O)OC(C)(C)C)C(=O)N1C[C@@H](N)C[C@H]1C(=O)NO	2.1	5.89
O=C(O)[C@@H]1C[C@@H](O)CN1C(=O)Cc1ccccc1Nc1c(Cl)cccc1Cl	19.8	49
CC(C)(C)OC(=O)N[C@@H](Cc1ccccc1)C(=O)N1C[C@@H](N)C[C@H]1C(=O)NO	4.17	10.7
N[C@H]1C[C@@H](C(=O)O)N(C(=O)Cc2ccccc2Nc2c(Cl)cccc2Cl)C1	16.2	39.8
CC(=O)N1C[C@H](O)C[C@@H]1C(=O)O	48.7	282
COC(=O)[C@@H]1C[C@H](N)CN1C(=O)[C@H](C)NC(=O)OC(C)(C)C	83.7	269
N[C@H]1C[C@@H](C(=O)NO)N(C(=O)Cc2ccccc2Nc2c(Cl)cccc2Cl)C1	3.57	8.51
COC(=O)[C@@H]1C[C@@H](O)CN1C(=O)[C@H](C)NC(=O)OC(C)(C)C (Boc-Ala-[Hyp]-OMe)	90.8	288
CC[C@H](C)[C@H](NC(=O)OC(C)(C)C)C(=O)N1C[C@H](O)C[C@H]1C(=O)NO (Boc-Ile-[Hyp]-{NHOH})	2.15	6.03
CC(C)C[C@H](NC(=O)OC(C)(C)C)C(=O)N1C[C@H](O)C[C@H]1C(=O)O (Boc-Leu-[Hyp]-OH)	11.5	33.9
CC(C)C[C@H](NC(=O)OC(C)(C)C)C(=O)N1C[C@H](O)C[C@H]1C(=O)NO (Boc-Leu-[Hyp]-{NHOH})	3.87	11
CC(C)(C)OC(=O)N[C@@H](Cc1ccccc1)C(=O)N1C[C@H](O)C[C@H]1C(=O)O (Boc-Phe-[Hyp]-OH)	2.85	7.59
CC(C)(C)OC(=O)N[C@@H](Cc1ccccc1)C(=O)N1C[C@H](O)C[C@H]1C(=O)NO (Boc-Phe-[Hyp]-{NHOH})	4.27	11
CC(C)[C@H](NC(=O)OC(C)(C)C)C(=O)N1C[C@H](O)C[C@H]1C(=O)O (Boc-Val-[Hyp]-OH)	4.63	14.1
CC(C)[C@H](NC(=O)OC(C)(C)C)C(=O)N1C[C@H](O)C[C@H]1C(=O)NO (Boc-Val-[Hyp]-{NHOH})	6.09	17.8
